“Also recorded” adds a separate entry of the source.
Experiments:
recombinant Bcl-2 = experiment: Plasmon resonance: interaction with recombinant Bcl-2; format: binding, human; conditions: surface plasmon resonance, control experiments
[1] = Planar lipid bilayers, single channel level, Vpr52-96 without ANT; format: biochemical; conditions: <1 nM Vpr52-96
How it was run: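 Solvent-free planar bilayers formed by monolayer apposition on a 125-μm Teflon aperture, or by tip-dip on patch pipettes. Recording was in symmetric 100 mM KCl, 2 mM MgCl2, 10 mM Hepes pH 7.4, with Ag/AgCl electrodes under applied voltage. Bare membranes were first checked for electrical silence; peptide was added to the aqueous subphase after bilayer formation. Single-channel current traces show the most frequent events.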

[2] = tested on: purified mitochondria, inner membrane; experiment: Respirometry: NADH-dependent oxygen consumption; format: biochemical, mouse
How it was run: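 Oxygen uptake was recorded by Clark electrode at 37°C (mannitol/KCl/MgCl2/BSA/KH2PO4 medium, pH 7.4) after 2 mM NADH and 1 μM peptide, with rotenone added to test sensitivity; rates are in nmol O2/min/mg protein. For inhibitor tests, mitochondria were pretreated 10 min with 0.8 μM Bcl-2 or 10 μM BA before succinate plus CCCP or NADH. In the kinetics, 15 μM cytochrome c oxidation was followed in parallel, with 100% set by 2.5 mM laurylmaltoside.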

ANT [3] = molecular target: T1, ANT (Rattus norvegicus, UniProt Q05962); experiment: Planar lipid bilayers, single channel level, Vpr52-96 plus ANT; format: biochemical; conditions: Vpr52-96 plus ANT 0.4:1 nM, +115 mV; tip-dip technique
T1 sequence (Q05962 1-298): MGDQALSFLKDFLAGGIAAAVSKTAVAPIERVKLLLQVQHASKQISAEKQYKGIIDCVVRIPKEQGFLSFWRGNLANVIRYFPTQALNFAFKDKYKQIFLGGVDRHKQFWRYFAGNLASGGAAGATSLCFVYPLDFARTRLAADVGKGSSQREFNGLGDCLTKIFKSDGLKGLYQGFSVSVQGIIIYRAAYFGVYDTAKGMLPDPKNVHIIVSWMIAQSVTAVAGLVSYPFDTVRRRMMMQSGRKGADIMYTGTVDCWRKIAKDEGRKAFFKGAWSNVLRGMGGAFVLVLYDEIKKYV
How it was run: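 Rat heart mitochondrial ANT, purified via subtilisin treatment, Triton X-100 solubilization, hydroxyapatite and SP column (0–1 M NaCl). Proteins held 30 min RT with 1 mM CaCl2, 40 μM atractyloside or control electrolyte, mixed with dried lipid (60 μg protein/mg lipid), detergent removed by beads. Tip-dip bilayers, symmetric 100 mM KCl, 2 mM MgCl2, 10 mM Hepes pH 7.4.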

[4] = tested on: purified mitochondria (respiratory chain); experiment: Polarography: succinate oxidation of purified mitochondria; format: biochemical, mouse; conditions: 1 μM Vpr52-96, 10 min pretreatment; Fig. 4 A
How it was run: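 Mouse liver mitochondria, pretreated 10 min with test peptide or untreated, held at 37°C in a Clark-electrode cell. Medium: 0.3 M mannitol, 10 mM KCl, 5 mM MgCl2, 1 mg/ml BSA, 10 mM KH2PO4, pH 7.4. Oxygen consumption traced on succinate with sequential ADP, oligomycin and CCCP additions.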

ANT [5] = molecular target: T1, ANT; experiment: Plasmon resonance; format: binding
isolated mitochondria = experiment: Ultrastructure: swelling of isolated mitochondria; format: biochemical, mouse; conditions: for swollen mitochondria: control <5%
ANT proteoliposomes [6] = experiment: Binding of FITC-labeled Vpr52-96 to ANT proteoliposomes; parameters: species or system rat; conditions: FITC-labeled Vpr52-96, 30 min; Fig. 2 A; n = 3
How it was run: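 ANT was purified from rat heart mitochondria (Triton X-100 extraction, hydroxyapatite, then cation-exchange with a 0–1 M NaCl gradient) and reconstituted at 0.1 mg/ml into phosphatidylcholine/cardiolipin liposomes, then dialysed overnight at 4°C. Proteoliposomes were exposed 30 min to FITC-peptide in 125 mM sucrose/10 mM Hepes pH 7.4, ultracentrifuged (290,000 g, 45 min, 10°C) and read by flow cytometry. Inhibitors were preincubated and washed out; mean ± SD, n = 3.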

[7] = Pore-opening assay: plain liposomes; format: biochemical; conditions: 4-MUP loaded, data not shown
How it was run: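 Liposomes sonicated on ice with 1 mM 4-MUP and 10 mM KCl, then freed of unencapsulated probe on Sephadex G-25. Diluted in 10 mM Hepes, 125 mM saccharose pH 7.4 and exposed to inducers for 1 h at RT; inhibitors were added 30 min earlier. Alkaline phosphatase with 0.5 mM MgCl2 was added for 15 min at 37°C and stopped with EDTA buffer at pH 10. 4-MU fluorescence (360/450 nm) was expressed as % of the atractyloside response after subtracting untreated liposomes.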

recombinant VDAC = experiment: Plasmon resonance: binding to recombinant VDAC; conditions: control experiments, VDAC concentrations up to 10 μM
[8] = tested on: purified mitochondria (cytochrome c release); experiment: Cytochrome c release immunodetected in supernatant of mitochondria; format: biochemical, mouse; conditions: 1 μM Vpr52-96; immunoblot; Fig. 5 C
How it was run: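 Mouse liver mitochondria treated with test peptide over a time course. Supernatants cleared by two spins (6,800 g 15 min; 20,000 g 1 h; both 4°C), stored at −80°C, and cytochrome c immunodetected with a mouse monoclonal antibody. In parallel, ΔΨm loss scored by flow cytometry with JC-1 as percent low-ΔΨm mitochondria.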

[9] = tested on: purified mitochondria (respiratory control); experiment: Respiratory control; format: biochemical, mouse; conditions: 1 μM Vpr-derived peptides, 10 min
How it was run: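 Clark-electrode oxygraphy at 37°C in 0.3 M mannitol, 10 mM KCl, 5 mM MgCl2, 1 mg/ml BSA, 10 mM KH2PO4, pH 7.4. Purified mitochondria were pretreated 10 min with 1 μM peptide; succinate oxidation was followed with sequential ADP, oligomycin and CCCP additions. Mean of three determinations.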

[10] = tested on: purified mitochondria, outer membrane; experiment: Cytochrome c oxidation; format: biochemical, mouse; conditions: 15 μM cytochrome c; 100% by 2.5 mM laurylmaltoside; Fig. 5 B
How it was run: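 Mouse liver mitochondria exposed to test peptide, followed over time. Outer-membrane permeability read as spectrophotometric/spectrofluorometric oxidation of added reduced cytochrome c (15 μM) by cytochrome c oxidase. Maximal (100%) oxidation set by 2.5 mM laurylmaltoside; signal expressed as a percentage of this. Inner-membrane NADH oxidation (2 mM, oxygen consumption) tracked in parallel.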

ANT proteoliposomes [11] = experiment: Pore-opening assay: 4-MUP release from ANT proteoliposomes; format: biochemical, rat; conditions: peptides 1 μM, 60 min, Atr 200 μM = 100%, Fig. 2 C
How it was run: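 ANT purified from rat heart mitochondria, reconstituted into PC/cardiolipin liposomes, sonicated on ice with 1 mM 4-MUP/10 mM KCl, gel-filtered. Diluted in 10 mM Hepes, 125 mM saccharose pH 7.4, peptide 1 h RT; inhibitors added 30 min earlier. Alkaline phosphatase (0.5 mM MgCl2) 15 min 37°C, stopped at pH 10. 4-MU fluorescence 360/450 nm. Release = % of atractyloside response after untreated background subtraction; n = 3, SD.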

PTPC = conditions: cited from earlier work

| Compound | interaction with recombinant Bcl-2 (recombinant Bcl-2) | channel formation at low doses without ANT [1] | NADH-dependent oxygen consumption (IM permeabilization to NADH) ([2]; 1 μM Vpr52-96, 2 mM NADH, Fig. 5 A) | time of maximal NADH oxidation after addition ([2]; Vpr52-96, 2 mM NADH, Fig. 5 B) | channel conductance, Vpr52-96 plus ANT (ANT [3]) | effect on respiration (succinate oxidation) [4] | sensorgram: increase of binding as a function of time (ANT [5]; plasmon resonance, association and dissociation phase, Fig. 1 A) | binding affinity for ANT (in words) (ANT [5]; surface plasmon resonance, purified detergent-solubilized ANT) | swollen mitochondria (isolated mitochondria; 5 min after 3 μM Vpr52-96, X ± SEM, n = 3) | swollen mitochondria (isolated mitochondria; 15 min after 3 μM Vpr52-96) | ultrastructural effect (in words) (isolated mitochondria; Vpr52-96-treated mitochondria, Fig. 6 C) | binding to ANT liposomes compared with protein-free liposomes (ANT proteoliposomes [6]) | effect on plain liposomes [7] | specific binding to VDAC (recombinant VDAC) | order of ΔΨm loss, inner MMP and cytochrome c release [8] | effect on RC (in words) [9] | access of cytochrome c to cytochrome c oxidase [10] | permeabilization of ANT proteoliposomes (ANT proteoliposomes [11]) | action on PTPC and mitochondrial hallmarks of apoptosis (PTPC) |
| --- | --- | --- | --- | --- | --- | --- | --- | --- | --- | --- | --- | --- | --- | --- | --- | --- | --- | --- | --- |
| Vpr53-96: printed once; probably Vpr52-96 | found not to interact with recombinant Bcl-2 | – | – | – | – | – | – | – | – | – | – | – | – | – | – | – | – | – | – |
| CC[C@H](C)[C@H](NC(=O)CNC(=O)[C@@H](NC(=O)[C@H](CCCNC(=N)N)NC(=O)[C@H](CO)NC(=O)[C@H](Cc1c[nH]cn1)NC(=O)[C@H](CCCNC(=N)N)NC(=O)[C@H](CS)NC(=O)CNC(=O)[C@@H](NC(=O)[C@H](CCCNC(=N)N)NC(=O)[C@H](Cc1ccccc1)NC(=O)[C@H](Cc1c[nH]cn1)NC(=O)[C@@H](NC(=O)[C@H](Cc1ccccc1)NC(=O)[C@H](CC(C)C)NC(=O)[C@H](CC(C)C)NC(=O)[C@H](CCC(N)=O)NC(=O)[C@H](CCC(N)=O)NC(=O)[C@H](CC(C)C)NC(=O)[C@@H](NC(=O)[C@H](CCCNC(=N)N)NC(=O)[C@@H](NC(=O)[C@H](CC(C)C)NC(=O)[C@H](C)NC(=O)[C@H](CCC(=O)O)NC(=O)[C@@H](NC(=O)CNC(=O)[C@@H](NC(=O)[C@H](Cc1c[nH]c2ccccc12)NC(=O)[C@@H](NC(=O)[C@@H](N)CC(=O)O)[C@@H](C)O)[C@@H](C)O)C(C)C)[C@@H](C)CC)[C@@H](C)CC)[C@@H](C)CC)[C@@H](C)CC)[C@@H](C)CC)C(=O)N[C@H](C(=O)N[C@@H](CCC(N)=O)C(=O)N[C@@H](CCC(N)=O)C(=O)N[C@@H](CCCNC(=N)N)C(=O)N[C@@H](CCCNC(=N)N)C(=O)N[C@H](C(=O)N[C@@H](CCCNC(=N)N)C(=O)N[C@@H](CC(N)=O)C(=O)NCC(=O)N[C@@H](C)C(=O)N[C@@H](CO)C(=O)N[C@@H](CCCCN)C(=O)N[C@@H](CO)C(=O)O)[C@@H](C)O)[C@@H](C)CC [Vpr52-96] | – | incapable of forming channels | prompted a significant, NADH-stimulated oxygen consumption | 10 min | 190 ± 2 pS | increased succinate oxidation preceding ADP addition and abolished both the inhibitory effect of oligomycin (a specific ATPase inhibitor) and the stimulatory effect of uncoupling by the protonophore CCCP; also recorded: not associated with a significant decrease of the oxidation rate; also recorded: adding cytochrome c to Vpr52-96–treated mitochondria oxidizing succinate did not stimulate the rate of oxygen uptake | exhibits an increase of binding as a function of time and a positive signal at the start of the dissociation phase (off) | affinity in the nanomolar range | 82 ± 4% | 99 ± 1% | exhibited matrix swelling before OM rupture became apparent | greatly facilitated in liposomes in which ANT has been reconstituted compared with protein-free liposomes | had no effect on plain liposomes | no specific binding | the ΔΨm loss occurred before cytochrome c release can be detected by immunoblot; also recorded: causes inner MMP well before OM becomes permeable to cytochrome c | gross deficiency in respiratory control | only induced a marginal access of cytochrome c to cytochrome c oxidase | caused permeabilization of ANT proteoliposomes | – |
| Vpr1-96: entire (full-length) Vpr protein | – | – | – | – | – | – | – | – | – | – | – | – | – | – | – | also reduced the RC values | – | – | act on the PTPC to induce all mitochondrial hallmarks of apoptosis, including ΔΨm loss and the release of cytochrome c and apoptosis-inducing factor (AIF) |

— paper PMC2195906 (The Journal of Experimental Medicine, 2001)
